Assay [1] addresses Cathepsin K (Homo sapiens) (UniProt P43235). Description: Inhibition of human cathepsin K assessed as second order rate constant using Z-Leu-Arg-AMC fluorogenic substrate incubated for 60 mins.
In assay [2] the target is Procathepsin L (Homo sapiens, UniProt P07711). Description: Inhibition of human cathepsin L using Z-Phe-Arg-pNA chromogenic substrate fluorogenic substrate incubated for 30 mins. Put shortly: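 Duplicate measurements at five inhibitor concentrations. IC50 from nonlinear regression of steady-state rates, v_s = v0/(1+[I]/IC50). Ki obtained as IC50/(1+[S]/Km).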
Procathepsin L, sequence (P07711 whole entry): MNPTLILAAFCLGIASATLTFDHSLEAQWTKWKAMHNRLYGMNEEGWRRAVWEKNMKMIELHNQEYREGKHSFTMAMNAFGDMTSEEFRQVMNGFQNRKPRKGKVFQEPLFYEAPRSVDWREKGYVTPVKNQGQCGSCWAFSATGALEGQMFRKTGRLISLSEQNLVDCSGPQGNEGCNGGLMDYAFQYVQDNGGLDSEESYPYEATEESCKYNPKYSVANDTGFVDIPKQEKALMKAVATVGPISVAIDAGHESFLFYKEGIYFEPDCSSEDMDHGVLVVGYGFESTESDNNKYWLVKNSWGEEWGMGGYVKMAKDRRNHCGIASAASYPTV
In assay [3] the target is T1, Cathepsin S (Homo sapiens, UniProt P25774). Description: Inhibition of human cathepsin S assessed as second order rate constant using Z-Phe-Arg-AMC fluorogenic substrate incubated for 60 mins.
Target sequence in this assay (P25774 115-331 limits assumed): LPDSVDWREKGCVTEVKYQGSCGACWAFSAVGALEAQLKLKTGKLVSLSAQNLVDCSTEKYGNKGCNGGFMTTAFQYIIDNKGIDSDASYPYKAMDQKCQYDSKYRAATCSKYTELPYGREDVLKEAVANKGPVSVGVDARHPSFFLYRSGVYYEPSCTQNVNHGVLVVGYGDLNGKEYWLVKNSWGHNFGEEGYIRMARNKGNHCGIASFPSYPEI
Assay [4] deals with Cathepsin B (Homo sapiens, UniProt P07858). As to the kind of experiment: Inhibition of human cathepsin B using Z-Arg-Arg-pNA chromogenic substrate fluorogenic substrate incubated for 30 mins. The method in brief:
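Chromogenic readout with Z-Arg-Arg-pNA at 500 μM final (0.45 × Km), followed over 30 min. Duplicate runs at five inhibitor concentrations. IC50 obtained by nonlinear regression of steady-state rates, v_s = v0/(1+[I]/IC50). Ki derived as IC50/(1+[S]/Km).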

In assay [5] the target is T1, Cathepsin S. Description: Inhibition of human cathepsin S using Z-Phe-Arg-AMC fluorogenic substrate fluorogenic substrate incubated for 60 mins. Put shortly: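 Z-Phe-Arg-AMC substrate at 40 μM final (0.74 × Km), monitored over 60 min. Duplicate runs at five inhibitor concentrations. Steady-state rates fitted by nonlinear regression, v_s = v0/(1+[I]/IC50). Ki converted using IC50/(1+[S]/Km).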
Target sequence in this assay (P25774 whole entry): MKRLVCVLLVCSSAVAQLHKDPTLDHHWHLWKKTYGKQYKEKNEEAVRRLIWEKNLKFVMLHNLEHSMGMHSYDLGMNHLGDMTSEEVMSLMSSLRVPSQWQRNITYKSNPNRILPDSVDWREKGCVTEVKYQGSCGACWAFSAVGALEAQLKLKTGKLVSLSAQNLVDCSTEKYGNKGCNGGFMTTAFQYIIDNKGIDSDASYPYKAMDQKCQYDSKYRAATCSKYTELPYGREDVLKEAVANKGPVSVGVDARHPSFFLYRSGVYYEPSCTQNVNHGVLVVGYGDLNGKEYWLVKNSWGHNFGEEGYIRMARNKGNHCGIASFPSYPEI

Assay [6] has as its target T1, Cathepsin S. As to the kind of experiment: Inhibition of human cathepsin S assessed half life for enzyme-inhibitor complex using Z-Phe-Arg-AMC fluorogenic substrate fluorogenic substrate incubated for 60 mins. The method in brief: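 Complex half-lives calculated from koff values for cathepsin K and cathepsin S. Progress curves used fluorescence emission at 440 nm with excitation at 360 nm. First-order rate constants kobs plotted against inhibitor concentration.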
Target sequence in this assay (P25774 115-331 limits assumed): as the sequence (P25774 115-331 limits assumed) above

As a reminder, the Ki is the dissociation constant of the complex between target and ligand, obtained from inhibition or displacement. High values mean weaker binding, low ones tighter binding.

Cathepsin K (Homo sapiens), sequence (P43235 whole entry, looked up): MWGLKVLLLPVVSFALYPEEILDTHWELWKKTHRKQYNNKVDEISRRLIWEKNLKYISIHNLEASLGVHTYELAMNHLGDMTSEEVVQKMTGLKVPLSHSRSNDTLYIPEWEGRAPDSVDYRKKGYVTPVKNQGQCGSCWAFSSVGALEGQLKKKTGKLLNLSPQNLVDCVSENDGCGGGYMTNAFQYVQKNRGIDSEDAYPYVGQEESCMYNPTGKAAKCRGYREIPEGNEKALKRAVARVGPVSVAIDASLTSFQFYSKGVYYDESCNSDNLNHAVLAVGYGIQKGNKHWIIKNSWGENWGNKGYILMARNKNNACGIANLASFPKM

For `CN(Cc1ccccc1)C(=O)CN(C#N)NC(=O)OC(C)(C)C`, the K stood at 28900 ×10³ /M/s in assay [1] and 1590 ×10³ /M/s in assay [3]. The Ki in assay [2] was determined as 228 nM; in assay [4], 0.459 nM; in assay [5], 0.176 nM.

`CN(C(=O)OC(C)(C)C)N(C#N)CC(=O)N1CCOCC1`: the K in assay [1] amounted to 4.05 ×10³ /M/s; in assay [3], 0.461 ×10³ /M/s. For the same compound, the results for the Ki in assay [2], in assay [4] and in assay [5] were 1690 nM, 194 nM and 793 nM, respectively.

Consider `CC(C)(C)OC(=O)NN(C#N)CC(=O)N1CCOCC1`, for which the results for the K in assay [1] and in assay [3] were 19000 ×10³ /M/s and 757 ×10³ /M/s, respectively. In addition, the Ki in assay [2] came to 573 nM; in assay [4] it was 3.56 nM; in assay [5], 0.777 nM. The T1/2 in assay [6] was determined as 10 min.

As to `CCCN1CCN(c2ccc(C(=O)NC3(C(=O)NCC#N)CCCCC3)cc2)CC1` [BALICATIB], the figures for the Ki in assay [2], in assay [4] and in assay [5] were 3260 nM, 3800 nM and 30100 nM, respectively.

Consider `CC(C)(C)OC(=O)NN(C#N)CC(=O)N(Cc1ccccc1)Cc1ccccc1`, for which the values for the K in assay [1] and in assay [3] were 52900 ×10³ /M/s and 2580 ×10³ /M/s, respectively. For the same compound, the values for the Ki in assay [2], in assay [4] and in assay [5] were 185 nM, 0.406 nM and 0.13 nM, respectively.
